Measurements: ChEMBL document CHEMBL1151773, “Synthesis and biological evaluation of amide derivatives of (5,6-dimethoxy-2,3-dihydro-1H-inden-1-yl)acetic acid as anti-inflammatory agents with reduced gastrointestinal ulcerogenecity” (Eur J Med Chem, 2008)

Legend:
Mus musculus = test: Analgesic activity in Swiss albino mouse assessed as inhibition of acetic acid-induced writhing at 100 mg/kg, po administered 60 mins before acetic acid challenge after 5 to 15 mins relative to control; type: functional
How it was run: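 Female Swiss albino mice, 20±5 g, fasted overnight with free water access, dosed orally; 1 h later injected i.p. with 1% v/v acetic acid at 0.1 ml/10 g. Writhes (full hind-limb extension) counted for 15 min, starting 5 min after injection; only animals giving 20 or more writhes used. % inhibition = 100(1−Wt/Wc) vs control group mean; six animals per group.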

Rattus norvegicus [1] = test: Antiinflammatory activity in Wistar rat assessed as inhibition of carrageenan-induced hind paw edema volume at 100 mg/kg, po administered 60 mins before carrageenan challenge after 24 hrs relative to control; type: functional
Rattus norvegicus [2] = test: Antiinflammatory activity in Wistar rat assessed as inhibition of carrageenan-induced hind paw edema volume at 100 mg/kg, po administered 60 mins before carrageenan challenge after 6 hrs relative to control; type: functional
Rattus norvegicus [3] = test: Antiinflammatory activity in Wistar rat assessed as inhibition of carrageenan-induced hind paw edema volume at 100 mg/kg, po administered 60 mins before carrageenan challenge after 4 hrs relative to control; type: functional
Rattus norvegicus [4] = test: Antiinflammatory activity in Wistar rat assessed as inhibition of carrageenan-induced hind paw edema volume at 100 mg/kg, po administered 60 mins before carrageenan challenge after 3 hrs relative to control; type: functional
Rattus norvegicus [5] = test: Antiinflammatory activity in Wistar rat assessed as inhibition of carrageenan-induced hind paw edema volume at 100 mg/kg, po administered 60 mins before carrageenan challenge after 1 hr relative to control; type: functional
Rattus norvegicus [6] = test: Antiinflammatory activity in Wistar rat assessed as inhibition of carrageenan-induced hind paw edema volume at 100 mg/kg, po administered 60 mins before carrageenan challenge after 2 hrs relative to control; type: functional
Rattus norvegicus [7] = test: Antipyretic activity in Wistar rat assessed as change in LPS-induced rectal temperature at 100 mg/kg, po administered 30 mins before LPS challenge after 7 hrs; type: functional
How it was run: (§1)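 Adult female Wistar rats, 170±20 g, fasted 24 h, dosed orally at 09:00; 30 min later E. coli 0111:B4 phenol-extracted LPS in apyrogenic saline given i.p. Rectal temperature by telethermometer probe just before and 1–7 h hourly after LPS; temperature index calculated from these readings. n = 6.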

Rattus norvegicus [8] = test: Antipyretic activity in Wistar rat assessed as change in LPS-induced rectal temperature at 100 mg/kg, po administered 30 mins before LPS challenge after 6 hrs; type: functional; how it was run: as §1
Rattus norvegicus [9] = test: Antipyretic activity in Wistar rat assessed as change in LPS-induced rectal temperature at 100 mg/kg, po administered 30 mins before LPS challenge after 5 hrs; type: functional; how it was run: as §1
Rattus norvegicus [10] = test: Antipyretic activity in Wistar rat assessed as change in LPS-induced rectal temperature at 100 mg/kg, po administered 30 mins before LPS challenge after 4 hrs; type: functional; how it was run: as §1
Rattus norvegicus [11] = test: Antipyretic activity in Wistar rat assessed as change in LPS-induced rectal temperature at 100 mg/kg, po administered 30 mins before LPS challenge after 2 hrs; type: functional; how it was run: as §1
Rattus norvegicus [12] = test: Antipyretic activity in Wistar rat assessed as change in LPS-induced rectal temperature at 100 mg/kg, po administered 30 mins before LPS challenge after 3 hrs; type: functional; how it was run: as §1
Rattus norvegicus [13] = test: Antipyretic activity in Wistar rat assessed as change in LPS-induced rectal temperature at 100 mg/kg, po administered 30 mins before LPS challenge after 1 hr; type: functional; how it was run: as §1
Rattus norvegicus [14] = test: Gastrointestinal toxicity in Wistar rat assessed as ulcer index at 100 mg/kg, po after 6 hrs; type: organism-based; parameters: dose 100 mg/kg, route oral; conditions: in vivo
How it was run: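 Female Wistar rats, 175±25 g, fasted 24 h, dosed orally once; sacrificed 6 h later by cervical dislocation. Stomach opened along greater curvature, saline-washed, mucosa inspected with a hand lens. Lesions graded I (edema/hyperemia/petechiae), II (hemorrhagic lesions with small erosions), III (deep ulcers); UI = nI + 2nII + 3nIII. Mean ± SEM, n = 6.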

Rattus norvegicus [15] = test: Antiarthritic activity in Freund's complete adjuvant challenged Albino rat model assessed as change in body weight at 100 mg/kg, po administered for 14 days daily once starting a day before adjuvant challenge; type: functional; conditions: 336 h, read-out: INH
Rattus norvegicus [16] = test: Antiarthritic activity in Albino rat assessed as inhibition of Freund's complete adjuvant-induced paw volume at 100 mg/kg, po administered for 14 days daily once starting a day before adjuvant challenge measured on day 13; type: functional
How it was run: (§2)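 Female albino rats, 160±10 g, six per group, dosed orally once daily for 14 days starting the day before 0.1 ml Freund's complete adjuvant into the right hind paw subplantar surface. Both hind paw volumes, measured up to a mark at the lateral malleolus, taken before and daily after adjuvant.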

Rattus norvegicus [17] = test: Antiarthritic activity in Albino rat assessed as inhibition of Freund's complete adjuvant-induced paw volume at 100 mg/kg, po administered for 14 days daily once starting a day before adjuvant challenge measured on day 8; type: functional; how it was run: as §2
Rattus norvegicus [18] = test: Antiarthritic activity in Albino rat assessed as inhibition of Freund's complete adjuvant-induced paw volume at 100 mg/kg, po administered for 14 days daily once starting a day before adjuvant challenge measured on day 3; type: functional; how it was run: as §2

| Structure (SMILES) | inhibition in vivo at 100 mg/kg (Mus musculus) | inhibition in vivo at 100 mg/kg (Rattus norvegicus [1]) | inhibition in vivo at 100 mg/kg (Rattus norvegicus [2]) | inhibition in vivo at 100 mg/kg (Rattus norvegicus [3]) | inhibition in vivo at 100 mg/kg (Rattus norvegicus [4]) | inhibition in vivo at 100 mg/kg (Rattus norvegicus [5]) | inhibition in vivo at 100 mg/kg (Rattus norvegicus [6]) | Activity (Rattus norvegicus [7]) | Activity (Rattus norvegicus [8]) | Activity (Rattus norvegicus [9]) | Activity (Rattus norvegicus [10]) | Activity (Rattus norvegicus [11]) | Activity (Rattus norvegicus [12]) | Activity (Rattus norvegicus [13]) | UI (Rattus norvegicus [14]) | inhibition in vivo at 100 mg/kg (Rattus norvegicus [15]) | inhibition in vivo at 100 mg/kg (Rattus norvegicus [16]) | inhibition in vivo at 100 mg/kg (Rattus norvegicus [17]) | inhibition in vivo at 100 mg/kg (Rattus norvegicus [18]) |
| --- | --- | --- | --- | --- | --- | --- | --- | --- | --- | --- | --- | --- | --- | --- | --- | --- | --- | --- | --- |
| COc1cc2c(cc1OC)C(CC(=O)NCc1ccccc1)CC2 (stereo not drawn) | 48% | 43.3% | 30.6% | 18.8% | 14.4% | 18.8% | 24% | – | – | – | – | – | – | – | – | – | – | – | – |
| COc1cc2c(cc1OC)C(CC(=O)NC1CC1)CC2 (stereo not drawn) | 32.7% | 0% | 11.1% | 17.2% | 18.8% | 21.9% | 14% | – | – | – | – | – | – | – | – | – | – | – | – |
| COc1cc2c(cc1OC)C(CC(=O)N1CCOCC1)CC2 (stereo not drawn) | 23.6% | 23.3% | 14.8% | 13.3% | 19.6% | 15.6% | 14% | – | – | – | – | – | – | – | – | – | – | – | – |
| COc1cc2c(cc1OC)C(CC(=O)O)CC2 (stereo not drawn) | 44% | 26.7% | 20.4% | 23.9% | 27.5% | 18.8% | 24% | – | – | – | – | – | – | – | – | – | – | – | – |
| COc1cc2c(cc1OC)C(CC(N)=O)CC2 (stereo not drawn) | 24.6% | 26.7% | 27.8% | 31.2% | 30.4% | 18.8% | 31% | – | – | – | – | – | – | – | – | – | – | – | – |
| COc1cc2c(cc1OC)C(CC(=O)NC(C)(C)C)CC2 (stereo not drawn) | 41.8% | 40% | 31.5% | 32.8% | 33.3% | 31.2% | 32% | – | – | – | – | – | – | – | – | – | – | – | – |
| CC(=O)Oc1ccccc1C(=O)O [ASPIRIN] | 61.5% | – | – | – | – | – | – | 0.23 °C | 0.17 °C | 0.11 °C | 0.05 °C | -1.45 °C | -0.51 °C | -0.43 °C | – | – | – | – | – |
| CCNC(=O)CC1CCc2cc(OC)c(OC)cc21 (stereo not drawn) | 23.6% | 33.3% | 20.4% | 26.6% | 26.1% | 15.6% | 26% | – | – | – | – | – | – | – | – | – | – | – | – |
| CNC(=O)CC1CCc2cc(OC)c(OC)cc21 (stereo not drawn) | 21.2% | 33.3% | 24.1% | 29.7% | 29% | 15.6% | 30% | – | – | – | – | – | – | – | – | – | – | – | – |
| COc1cc2c(cc1OC)C(CC(=O)N(C)C)CC2 (stereo not drawn) | 22.6% | 23.3% | 33.3% | 35.9% | 34.8% | 25% | 36% | – | – | – | – | – | – | – | – | – | – | – | – |
| COc1cc2c(cc1OC)C(CC(=O)NCCO)CC2 (stereo not drawn) | 29.8% | 13.3% | 13% | 9.37% | 12.3% | 0% | 0% | 0.66 °C | 0.65 °C | 0.57 °C | 0.34 °C | -1.93 °C | 0.17 °C | -0.65 °C | – | – | – | – | – |
| CCCCCNC(=O)CC1CCc2cc(OC)c(OC)cc21 (stereo not drawn) | 71.7% | 46.7% | 35.2% | 40.6% | 37.7% | 34.4% | 34% | – | – | – | – | – | – | – | – | – | – | – | – |
| COc1cc2c(cc1OC)C(CC(=O)N1CCNCC1)CC2 (stereo not drawn) | 68.8% | 65% | 33.3% | 40.6% | 42% | 62.5% | 44% | 0.16 °C | 0.19 °C | 0.11 °C | -0.18 °C | -1.23 °C | -0.85 °C | -0.45 °C | 0 | 3.11 g | 2.35% | 28.8% | 35.3% |
| COc1cc2c(cc1OC)C(CC(=O)N1CCCC1)CC2 (stereo not drawn) | 19.2% | 33.3% | 22.2% | 24.2% | 26.1% | 4.69% | 20% | – | – | – | – | – | – | – | – | – | – | – | – |
| CCCNC(=O)CC1CCc2cc(OC)c(OC)cc21 (stereo not drawn) | 26.9% | 26.7% | 22.2% | 26.6% | 29% | 18.8% | 28% | – | – | – | – | – | – | – | – | – | – | – | – |
| COc1cc2c(cc1OC)C(CC(=O)NC(C)C)CC2 (stereo not drawn) | 29.3% | 30% | 37% | 39.1% | 30.4% | 31.2% | 37% | 0.59 °C | 0.55 °C | 0.43 °C | 0.19 °C | -1.51 °C | -0.39 °C | -0.41 °C | 0 | – | – | – | – |
| COc1cc2c(cc1OC)C(CC(=O)NC1CCCC1)CC2 (stereo not drawn) | 37% | 46.7% | 40.7% | 45.3% | 43.5% | 40.6% | 52% | – | – | – | – | – | – | – | – | – | – | – | – |
| CCN(CC)C(=O)CC1CCc2cc(OC)c(OC)cc21 (stereo not drawn) | 27.4% | 16.7% | 31.5% | 37.5% | 37.7% | 31.2% | 40% | – | – | – | – | – | – | – | – | – | – | – | – |
| COc1cc2c(cc1OC)C(CC(=O)N1CCCCC1)CC2 (stereo not drawn) | 44.7% | 40% | 31.5% | 32% | 31.9% | 18.8% | 22% | – | – | – | – | – | – | – | – | – | – | – | – |
| CCCCNC(=O)CC1CCc2cc(OC)c(OC)cc21 (stereo not drawn) | 39.4% | 36.7% | 24.1% | 25% | 27.5% | 31.2% | 24% | – | – | – | – | – | – | – | – | – | – | – | – |
